Experimental findings from ChEMBL document CHEMBL4477278, “Synthesis and evaluation of 8-hydroxyquinolin derivatives substituted with (benzo[d][1,2]selenazol-3(2H)-one) as effective inhibitor of metal-induced Aβ aggregation and antioxidant” (Bioorg Med Chem, 2016) are described below.

A short description of series [1]: Antioxidant activity assessed as glutathione peroxidase-like activity in phosphate buffer measured as initial rate for the reduction of […] by GSH at 80 uM in presence of NADPH by coupled reductase assay. The series is classed as functional. The method, boiled down:
(§1)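 Coupled reductase assay in 100 mM potassium phosphate pH 7.5 at 25 °C: 2 mM GSH, 1 mM EDTA, 1.3 U/mL glutathione reductase, 0.4 mM NADPH, 80 µM selenium compound. Reaction started with 1.6 mM peroxide. Initial rate is taken from NADPH oxidation at 340 nm over the first 5–10% of reaction (ε 6.22 mM⁻¹cm⁻¹). Triplicate, mean ± SD.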

Series [2] can be described thus: Antioxidant activity assessed as glutathione peroxidase-like activity in phosphate buffer measured as initial rate for the reduction of cumene hydroperoxide by GSH at 80 uM in presence of NADPH by coupled reductase assay. The series is classed as functional. The method, boiled down: as §1
The nature of series [3]: Antioxidant activity assessed as glutathione peroxidase-like activity in phosphate buffer measured as initial rate for the reduction of tert-butyl hydroperoxide by GSH at 80 uM in presence of NADPH by coupled reductase assay. The series is classed as functional. The method, boiled down: as §1
Series [4] in a line: Antioxidant activity assessed as t-BuOOH scavenging at 10 uM measured after 300 mins in presence of GSH and NADPH. The series is classed as functional. The method, boiled down: (§2)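 Kinetic peroxide removal in 100 mM phosphate buffer pH 7.5 at 25 °C with 1 mM EDTA, 0.25 mM GSH, 0.50 mM NADPH, 1.3 U/mL glutathione reductase, 0.20 mM peroxide and 10 µM catalyst. NADPH consumption followed over time. Means of three independent experiments.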

The nature of series [5]: Permeability of the compound at 100 ug/ml measured after 10 hrs by PAMPA-BBB assay. The series is classed as ADME. The conditions noted are these: read-out: Peff. The gist of the method:
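PAMPA-BBB: filter coated with porcine brain lipid in dodecane (20 mg/mL). Compound is dissolved in DMSO (5 mg/mL) and diluted 50-fold in PBS/EtOH 7:3 to 100 µg/mL in donor wells, with PBS/EtOH acceptor. Plates stand 10 h at 25 °C, then acceptor concentration is read by UV at five wavelengths, four wells, at least three runs. Pe is calculated by formula; assay validated with 13 reference drugs.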

A short description of series [6]: Antioxidant activity assessed as Cum-OOH scavenging at 10 uM measured after 300 mins in presence of GSH and NADPH. The series is classed as functional. The method, boiled down:
as §2

Series [7] can be described thus: Antioxidant activity assessed as H2O2 scavenging at 10 uM measured after 200 to 220 mins in presence of GSH and NADPH. The series is classed as functional. The gist of the method:
as §2

Series [8] can be described thus: Inhibition of Cu2+ induced aggregation of recombinant human amyloid beta (1 to 42) at 50 uM after 24 hrs by thioflavin-T based fluorescence assay. The gist of the method: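 Aβ1–42 (stock in 1% ammonium hydroxide), 25 µM final, with or without CuSO4 (25 µM) and compound (50 µM) in HEPES pH 6.6 with NaCl, incubated 24 h at 37 °C. Samples then diluted tenfold into 50 mM glycine-NaOH pH 8.0 containing 5 µM thioflavin T for fluorescence read-out.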

The nature of series [9]: Antioxidant activity assessed as AAPH radical scavenging activity preincubated for 10 mins followed by AAPH challenge measured as trolox equivalents measured at every min for 120 mins by ORAC-FL assay. The series is classed as functional. The gist of the method: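 ORAC-FL: compound diluted in 75 mM phosphate buffer pH 7.4, premixed with fluorescein (70 nM final) for 10 min at 37 °C, then AAPH added. Fluorescence (ex 485, em 520 nm) read each minute for 120 min. Net AUC versus blank is converted to Trolox equivalents using a Trolox standard curve (10–100 µM). Triplicates, at least three independent runs.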

Series [10] in a line: Metal chelating activity of the compound assessed as Cu2+ complex formation by measuring maximum absorption wave length at 50 uM measured after 30 mins by UV-Vis spectrometry (reference value: 301 nm). The series is classed as functional. The gist of the method: (§3)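 Compound (50 µM final) with or without metal salt (CuSO4, FeSO4, FeCl3 or ZnCl2, 50 µM final) in 20 mM HEPES, 150 mM NaCl, pH 7.4. After 30 min, UV-vis absorption spectra are recorded at room temperature.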

Series [11] can be described thus: Metal chelating activity of the compound assessed as Zn2+ complex formation by measuring maximum absorption wave length at 50 uM measured after 30 mins by UV-Vis spectrometry (reference value: 301 nm). The series is classed as functional. The method, boiled down:
as §3

A short description of series [12]: Metal chelating activity of the compound assessed as Fe3+ complex formation by measuring maximum absorption wave length at 50 uM measured after 30 mins by UV-Vis spectrometry (reference value: 301 nm). The series is classed as functional. The method, boiled down: as §3
Series [13] can be described thus: Metal chelating activity of the compound assessed as Fe2+ complex formation by measuring maximum absorption wave length at 50 uM measured after 30 mins by UV-Vis spectrometry (reference value: 301 nm). The series is classed as functional. The method, boiled down:
as §3

With `O=c1c2ccc(Cl)cc2[se]n1-c1ccc2cccc(O)c2n1`, the Activity worked out at 45 µM/min in series [1], 23.3 µM/min in series [2] and 7.1 µM/min in series [3].
As for `O=c1c2ccc(C(F)(F)F)cc2[se]n1-c1ccc2cccc(O)c2n1`, the Activity in series [1] is 64.2 µM/min; in series [2] it was 16.1 µM/min; in series [3], 10.6 µM/min.
Consider `O=c1c2c(C(F)(F)F)cccc2[se]n1-c1ccc2cccc(O)c2n1`, for which the Activity came to 161 µM/min in [1]; 31.7 µM/min in series [2]; 67% in series [4]; 62 µM/min in series [3]; 77% in [6]; 68% in series [7]. For the same compound, the Papp at 10 h, 100 ug/ml in series [5] was 10.1 ×10⁻⁶ cm/s. In addition, the inhibition in [8] came out at 79%. Also, the Activity (umolequiv/umol) in [9] came out at 0.2.
For `O=c1c2cc(O)ccc2[se]n1-c1ccc2cccc(O)c2n1`, the Activity stood at 106 µM/min in [1]; 24.3 µM/min in series [2]; 316 nm in series [10]; 30% in [4]; 304 nm in series [11]; 63.4 µM/min in series [3]. Further, the Activity in series [12] was found to be 300 nm; in [6] it was 47%; in series [7] it was 60%; in series [13] it was 297 nm. For the same compound, the Papp at 10 h, 100 ug/ml in series [5] came out at 5.9 ×10⁻⁶ cm/s. The inhibition in series [8] is 60%. Besides, in [9], the Activity (umolequiv/umol) was found to be 2.6.
Consider `O=c1c2c(F)cccc2[se]n1-c1ccc2cccc(O)c2n1`, for which the Activity in series [1] came out at 102 µM/min; in series [2], 31.4 µM/min; in series [4], 46%; in series [3] it was 47.9 µM/min; in [6] it was 74%; in series [7], 71%. Also, the Papp at 10 h, 100 ug/ml in series [5] is 7.4 ×10⁻⁶ cm/s. The inhibition in series [8] was 82%. In addition, in series [9], the Activity (umolequiv/umol) was determined as 2.3.
For the compound `O=c1c2cccc(F)c2[se]n1-c1ccc2cccc(O)c2n1`, the Activity in series [1] worked out at 152 µM/min; in series [2], 24.1 µM/min; in series [4], 31%; in series [3], 55.5 µM/min; in series [6], 66%; in series [7], 62%. Moreover, the Papp at 10 h, 100 ug/ml in [5] came out at 11.1 ×10⁻⁶ cm/s. For the same compound, the Activity (umolequiv/umol) in [9] is 3.6.
Turning to `O=c1c2c(Cl)cccc2[se]n1-c1ccc2cccc(O)c2n1`, the Activity in series [1] was found to be 155 µM/min; in [2], 35.1 µM/min; in series [4] it was 38%; in series [3] it was 52.1 µM/min; in series [6], 68%; in series [7], 65%. The Papp at 10 h, 100 ug/ml in series [5] came to 7.8 ×10⁻⁶ cm/s. The Activity (umolequiv/umol) in series [9] was found to be 0.9.
Take `O=c1c2cc(F)ccc2[se]n1-c1ccc2cccc(O)c2n1`: the Activity was determined as 64.3 µM/min in series [1], 15.9 µM/min in series [2] and 20.4 µM/min in series [3].
Turning to `O=c1c2ccccc2[se]n1-c1ccc2cccc(O)c2n1`, the Activity in series [1] amounted to 49.9 µM/min; in series [2], 17.1 µM/min; in series [3], 14 µM/min.
As to `O=c1c2cccc(C(F)(F)F)c2[se]n1-c1ccc2cccc(O)c2n1`, the Activity in [1] was determined as 132 µM/min; in series [2], 30 µM/min; in [3], 31.7 µM/min. In addition, in [5], the Papp at 10 h, 100 ug/ml is 13.3 ×10⁻⁶ cm/s. The Activity (umolequiv/umol) in series [9] came to 0.3.
For the compound `O=c1c2cc(C(F)(F)F)ccc2[se]n1-c1ccc2cccc(O)c2n1`, the Activity is 69.9 µM/min in series [1], 5.6 µM/min in [2] and 8 µM/min in [3].
For the compound `O=c1c2cc(Cl)ccc2[se]n1-c1ccc2cccc(O)c2n1`, the Activity in series [1] was 45 µM/min; in [2], 23.9 µM/min; in series [3], 6.9 µM/min.
Consider `Oc1c(I)cc(Cl)c2cccnc12`, for which the inhibition in [8] stood at 87%. In [9], the Activity (umolequiv/umol) is 0.5.
As to `O=c1c2ccc(F)cc2[se]n1-c1ccc2cccc(O)c2n1`, the Activity in series [1] came out at 77.3 µM/min; in [2] it was 11.1 µM/min; in series [3], 6.4 µM/min.
In the same order, the values of `O=c1c2ccccc2[se]n1-c1ccccc1` are 113 µM/min, 22.6 µM/min and 47.6 µM/min.
